ChEMBL document CHEMBL1130123, “Optimization of 3-(1H-indazol-3-ylmethyl)-1,5-benzodiazepines as potent, orally active CCK-A agonists” (J Med Chem, 1997)

Columns and labels:
[1] = molecular target: T1, Cholecystokinin receptor type A (Homo sapiens, UniProt P32238); assay: In vitro for binding affinity against human cholecystokinin type A receptor.
T1 sequence (P32238 whole entry): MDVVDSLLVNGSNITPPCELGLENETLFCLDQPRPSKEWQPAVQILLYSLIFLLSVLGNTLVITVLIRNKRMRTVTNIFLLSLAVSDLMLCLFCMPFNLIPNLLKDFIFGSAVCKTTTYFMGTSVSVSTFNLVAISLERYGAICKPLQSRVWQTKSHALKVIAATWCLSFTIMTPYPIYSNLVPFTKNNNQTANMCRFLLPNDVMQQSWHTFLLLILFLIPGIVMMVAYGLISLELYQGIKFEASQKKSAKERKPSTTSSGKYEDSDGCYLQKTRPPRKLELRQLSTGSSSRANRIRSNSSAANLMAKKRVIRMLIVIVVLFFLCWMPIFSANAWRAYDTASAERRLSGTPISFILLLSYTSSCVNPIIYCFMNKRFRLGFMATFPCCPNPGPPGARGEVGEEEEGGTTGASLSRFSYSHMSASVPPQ

Cavia porcellus [2] = organism: Cavia porcellus; assay: In vitro functional efficacy relative to CCK-8 in inducing contraction of the isolated guinea pig gallbladder (GPGB) at a 1 uM concentration.
Outline: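 Isolated guinea pig gallbladder, ligand 1 μM, 30 min at 37 °C; maximal contraction expressed relative to CCK-8 (1 μM) = 100%; values ± 5%.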

Cavia porcellus [3] = organism: Cavia porcellus; assay: In vitro functional agonist activity in the isolated guinea pig gall bladder, concentration at which 50% of the maximal contraction observed was reported.; conditions: read-out: ED50 (the source's name)
[4] = molecular target: T2, Gastrin/cholecystokinin type B receptor (Homo sapiens, UniProt P32239); assay: In vitro for binding affinity against human cholecystokinin type B receptor.
T2 sequence (P32239 whole entry): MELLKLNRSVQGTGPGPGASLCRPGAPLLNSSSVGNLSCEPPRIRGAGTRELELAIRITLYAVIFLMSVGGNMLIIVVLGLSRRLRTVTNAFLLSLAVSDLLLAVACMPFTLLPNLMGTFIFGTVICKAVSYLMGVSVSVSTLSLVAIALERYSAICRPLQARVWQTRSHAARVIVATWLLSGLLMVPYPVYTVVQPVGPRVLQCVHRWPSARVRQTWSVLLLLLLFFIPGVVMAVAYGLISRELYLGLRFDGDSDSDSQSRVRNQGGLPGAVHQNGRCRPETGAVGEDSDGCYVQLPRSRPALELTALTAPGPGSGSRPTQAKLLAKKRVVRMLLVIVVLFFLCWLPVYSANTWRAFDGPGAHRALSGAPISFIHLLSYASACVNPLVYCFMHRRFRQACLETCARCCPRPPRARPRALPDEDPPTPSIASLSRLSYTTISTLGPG

Rattus norvegicus [5] = assay: Anorectic potency in rat was tested and intraperitoneal dose that produces a half maximal response (in vivo); format: functional; conditions: ip
Mus musculus [6] = assay: Maximal response at 1 nmol/kg intraperitoneal dose; format: functional
Rattus norvegicus [7] = assay: Maximal response at 0.5 umol/kg intraperitoneal dose; format: functional
Mus musculus [8] = assay: maximal response at 1 nmol/kg peroral dose; format: functional
Mus musculus [9] = assay: Intraperitoneal dose that produces a half maximal response in mouse gall bladder emptying assay (in vivo); format: functional; conditions: ip
[10] = Oral bioavailability in Long-Evans rats at an intravenous dose of 6.3 mg/kg; Not active; format: ADME, organism-based; conditions: rat, in vivo
[11] = Maximum concentration at an peroral dose of 6.2 mg/kg in rat; format: ADME, organism-based; parameters: dose 6.2 mg/kg, route oral; conditions: in vivo, po
Mus musculus [12] = assay: Peroral dose that produces a half maximal response in mouse gall bladder emptying assay (in vivo); format: functional; conditions: po
[13] = Maximum concentration at an intravenous dose of 6.3 mg/kg; format: ADME, organism-based; parameters: dose 6.3 mg/kg, route intravenous; conditions: rat, in vivo
[14] = Oral bioavailability in Long-Evans rats at an intraduodenal dose of 6.6 mg/kg; format: ADME, organism-based; conditions: rat, in vivo, other: intraduodenal
[15] = Volume of distribution at steady state at an intravenous dose of 6.3 mg/kg in rat; format: ADME, organism-based; parameters: dose 6.3 mg/kg, route intravenous; conditions: in vivo, read-out: Vss
[16] = Total body clearance at an intravenous dose of 6.3 mg/kg in rat; format: ADME, organism-based; parameters: dose 6.3 mg/kg, route intravenous; conditions: in vivo
[17] = Maximum concentration at an intraduodenal dose of 6.6 mg/kg in rat; format: ADME, organism-based; parameters: dose 6.6 mg/kg, route intraduodenal; conditions: in vivo
[18] = Half life period at an intravenous dose of 6.3 mg/kg in rat; format: ADME, organism-based; parameters: dose 6.3 mg/kg, route intravenous; conditions: in vivo
[19] = Oral bioavailability in Long-Evans rats at an peroral dose of 6.2 mg/kg; format: ADME, organism-based; conditions: rat, in vivo
Mus musculus [20] = assay: Maximal response at 1 nmol/kg peroral dose; format: functional

Row | SMILES | IC50 [1] | Max (Cavia porcellus [2]) | EC50 (Cavia porcellus [3]) | IC50 [4] | also measured
1 | O=C1C(Cc2n[nH]c3ccccc23)C(=O)N(c2ccccc2)c2ccccc2N1CC(=O)N(c1ccccc1)C1CC1 (stereo not drawn) | 0.525 µM | 70% | 0.02 µM | 0.0251 µM | 
2 | CSCC[C@H](NC(=O)[C@H](Cc1ccc(OS(=O)(=O)O)cc1)NC(=O)[C@@H](N)CC(=O)O)C(=O)NCC(=O)N[C@@H](Cc1c[nH]c2ccccc12)C(=O)N[C@@H](CCSC)C(=O)N[C@@H](CC(=O)O)C(=O)N[C@@H](Cc1ccccc1)C(N)=O [SINCALIDE] |  |  |  |  | ED50 (Rattus norvegicus [5]): 0.03 µmol/kg; Max (Mus musculus [6]): 95%; Max (Rattus norvegicus [7]): 95%
3 | COc1ccc(N(C(=O)CN2C(=O)C(Cc3n[nH]c4ccccc34)C(=O)N(c3ccccc3)c3ccccc32)C(C)C)cc1 (stereo not drawn) |  |  |  |  | Max (Mus musculus [8]): 89%; ED50 (Mus musculus [9]): 0.0002 µmol/kg; F [10]: Not Active; Cmax [11]: 20 ng/mL; ED50 (Rattus norvegicus [5]): 0.05 µmol/kg; ED50 (Mus musculus [12]): 0.01 µmol/kg; Cmax [13]: 2100 ng/mL; bioavailability [14]: 16%; Vd [15]: 5.17 L/kg; clearance [16]: 38 mL/min/kg; Cmax [17]: 193 ng/mL; half-life [18]: 2.1 h; Max (Mus musculus [6]): 97%; bioavailability [19]: 8%; Max (Rattus norvegicus [7]): 98%
4 | COc1cccc(N(C(=O)CN2C(=O)C(Cc3n[nH]c4ccccc34)C(=O)N(c3ccccc3)c3ccccc32)C(C)C)c1 (stereo not drawn) | 0.479 µM | 90% | 0.07 µM | 0.191 µM | 
5 | COc1ccc(N(C(=O)CN2C(=O)C(Cc3noc4ccccc34)C(=O)N(c3ccccc3)c3ccccc32)C(C)C)cc1 (stereo not drawn) | 0.0891 µM | 80% | 0.13 µM | 174 µM | 
6 | COc1ccc(N(C(=O)CN2C(=O)C(Cc3[nH]nc4c3CCCC4)C(=O)N(c3ccccc3)c3ccccc32)C(C)C)cc1 (stereo not drawn) | 0.129 µM | 80% | 0.3 µM | 2.95 µM | 
7 | COc1ccc(N(C(=O)CN2C(=O)C(Cc3n[nH]c4ccc(F)cc34)C(=O)N(c3ccccc3)c3ccccc32)C(C)C)cc1 (stereo not drawn) | 0.0427 µM | 90% | 0.04 µM | 2.51 µM | 
8 | COc1ccc(N(C(=O)CN2C(=O)C(Cc3nsc4ccccc34)C(=O)N(c3ccccc3)c3ccccc32)C(C)C)cc1 (stereo not drawn) |  | 30% |  |  | 
9 | COc1ccccc1N(C(=O)CN1C(=O)C(Cc2n[nH]c3ccccc23)C(=O)N(c2ccccc2)c2ccccc21)C(C)C (stereo not drawn) |  | 40% | 0.83 µM | 0.129 µM | 
10 | COc1ccc(N(C(=O)CN2C(=O)C(Cc3nn(C)c4ccccc34)C(=O)N(c3ccccc3)c3ccccc32)C(C)C)cc1 (stereo not drawn) |  |  |  |  | Max (Mus musculus [20]): 84%; ED50 (Mus musculus [9]): 0.0008 µmol/kg; ED50 (Rattus norvegicus [5]): 0.22 µmol/kg; ED50 (Mus musculus [12]): 0.03 µmol/kg; Max (Mus musculus [6]): 83%; Max (Rattus norvegicus [7]): 98%
11 | COc1ccc(N(C(=O)CN2C(=O)C(Cc3cc(-c4ccccc4)[nH]n3)C(=O)N(c3ccccc3)c3ccccc32)C(C)C)cc1 (stereo not drawn) |  | 20% |  |  | 
12 | COc1ccc(N(C(=O)CN2C(=O)C(Cc3n[nH]c4c(F)cccc34)C(=O)N(c3ccccc3)c3ccccc32)C(C)C)cc1 (stereo not drawn) |  | 90% | 0.02 µM | 1.05 µM | 
13 | CC(C)N(C(=O)CN1C(=O)C(Cc2n[nH]c3ccccc23)C(=O)N(c2ccccc2)c2ccccc21)c1ccc(F)cc1 (stereo not drawn) | 0.138 µM | 100% | 0.06 µM | 0.479 µM | 
14 | COc1ccc(N(C(=O)CN2C(=O)C(Cc3coc4ccccc34)C(=O)N(c3ccccc3)c3ccccc32)C(C)C)cc1 (stereo not drawn) |  | 40% |  |  | 
15 | COc1ccc(N(C(=O)CN2C(=O)C(Cc3n[nH]c4cccnc34)C(=O)N(c3ccccc3)c3ccccc32)C(C)C)cc1 (stereo not drawn) |  | 40% |  |  | 
